Source: PubChem BioAssay (several laboratories)
NR2E3 ag-1: human photoreceptor-specific nuclear receptor agonism; inhibition of corepressor binding, % at 3.98 µM; AID 602229; CHO-S Gal4-NCOR/VP16-NR2E3 two-hybrid, luciferase; hit rate 0.35% among 360,000;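 active = inhibition above the mean of all tested compounds plus 3 SD, cut at about 70% in these data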;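 also: 0% = DMSO with NR2E3 transfected cells and 100% = cells lacking NR2E3 construct; higher means lower luciferase signal from less NR2E3 corepressor binding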
Target sequence (Q9Y5X4 whole entry, looked up, the tested form may be a part): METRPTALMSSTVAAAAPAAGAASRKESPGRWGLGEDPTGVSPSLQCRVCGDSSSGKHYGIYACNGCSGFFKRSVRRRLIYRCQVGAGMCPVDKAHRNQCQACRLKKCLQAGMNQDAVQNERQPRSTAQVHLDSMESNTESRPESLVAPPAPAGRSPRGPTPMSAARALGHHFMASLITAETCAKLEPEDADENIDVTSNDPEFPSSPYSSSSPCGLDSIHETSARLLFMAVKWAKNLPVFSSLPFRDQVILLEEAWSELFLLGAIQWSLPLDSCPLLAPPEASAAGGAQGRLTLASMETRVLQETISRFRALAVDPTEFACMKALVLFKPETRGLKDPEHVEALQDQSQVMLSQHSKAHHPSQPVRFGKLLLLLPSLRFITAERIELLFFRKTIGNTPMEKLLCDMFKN
NR2E3 ag-2: activates human photoreceptor nuclear receptor NR2E3; inhibition of corepressor binding, % at 4.78 µM; Q9Y5X4; GST-NR2E3/biotin-RetCOR TR-FRET, 1536-well; hit rate 0.12% among 320,000;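 active = percent inhibition above the cutoff of mean plus 3 SD of all tested compounds, set per screening campaign, cut at about 20% in these data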;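 also: 0% = DMSO wells and 100% = biotin wells as full block of FRET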
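System: GST-NR2E3 and biotin-RetCOR proteins; probe or stimulus: 7 nM biotin-RetCOR; doses: compound at 4.8 µM, single dose; schedule: Compound–protein incubation for 5 h at 4 °C; detection: time-resolved FRET; read-out: percent inhibition; controls: biotin wells as high control, 0.6% DMSO wells as low control; format: 1536-well plates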
Myeloid diff 2: myeloid differentiation induction; ER-HoxA9 myeloid progenitors, lysozyme-GFP differentiation, flow cytometry; calls only at 10 µM; hit rate 1% among 360,000; AID 624256;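 active = normalized GFP-positive differentiation at or above the plate's own cutoff, the solvent-only control mean plus 3 SD; inconclusive = no clear call, values can overlap the other calls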;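 also: cells exposed to compound for four days before flow analysis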
FXN GAA850 act: frataxin GAA850 promoter activation. HEK293 lucGAA850 FXN promoter luciferase reporter, 24 h; percent of 10 µM SAHA response. hit rate 0.56% among 360,000. activation, % at 6 µM;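 active = activation above the average of all compounds screened plus 3 SD, cutoff fixed separately per campaign, cut at about 7.5% in these data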;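 also: 0% = DMSO wells and 100% = 10 µM SAHA wells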
T cell modulator: modulates CD8 T cell binding to vesicles; 2C CD8+ T cell-vesicle binding, flow cytometry; hits give low values; hit rate 0.068% among 330,000; response (vesicle binding), % at 7 µM; AID 2052;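 active = response, share of CD8 T cells binding vesicles, and their 90th percentile fluorescence all below set limits, cut at about 80% in these data, passing the limit was not always enough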;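 also: values below 100% mean blocked vesicle binding to the CD8+ T cells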
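incubation = binding step 1.5 h, 37 °C, antibody labelling 20 min, ice | test system = 2C mouse CD8+ T cells | read-out basis = percent CD8+ FL2 mean versus row control | controls = Peptide-free naked vesicles (low) and QL9 vesicles with 0.7% DMSO vehicle (high) | detection = flow cytometry of vesicle-bound cells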
NR2E3 ag conf: NR2E3 agonism confirmed in two-hybrid assay; AID 624378; hit rate 51% among 2,300; CHO-S mammalian two-hybrid NR2E3-NCOR, luciferase luminescence; shares compounds with NR2E3 ag-1; inhibition, % at 3.98 µM;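 active = average inhibition above a cutoff equal to the mean inhibition of all tested compounds plus one SD, cut at about 70% in these data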;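 also: 0% = DMSO in NR2E3 cells and 100% = DMSO in cells lacking NR2E3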
GAL4-VP16 luc: GAL4-VP16 reporter inhibition in NR2E3 agonist counterscreen | shares compounds with NR2E3 ag-1 | CHO-S GAL4-VP16 luciferase reporter, luminescence | inhibition, % at 3.98 µM | hit rate 29% among 2,300;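 active = mean inhibition above a cutoff equal to the average over all tested compounds plus one standard deviation, cut at about 70% in these data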;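 also: luciferase from a UAS reporter driven by GAL4-VP16 transactivation; 0% = DMSO with VP16-transfected cells and 100% = DMSO with cells lacking VP16; higher means less reporter light so more repression of VP16 activity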
Starred values were filed as active, the others as inactive; i = inactive; ? = inconclusive; . = no result shown. Only some compounds are listed: those with a hit (about 2% of all), similar ones and a draw of the others.

SMILES	NR2E3 ag-1	NR2E3 ag-2	Myeloid diff 2	FXN GAA850 act	T cell modulator	NR2E3 ag conf	GAL4-VP16 luc
Cc1nn2c(-c3ccccc3)nnc2c2ccccc12	-33	1	i	6	168	.	.
CN1C(=S)N(c2cccnc2)C(=O)/C1=C\c1ccc(C(C)(C)C)cc1	-17	1	i	2	177	.	.
CCc1sc(C(=O)Nc2ccc3c(c2)OCO3)cc1C	-93	.	i	7	415	.	.
CC(C)n1c(-c2ccc(C(C)(C)C)cc2)n[nH]c1=S	79*	2	i	0	312	84*	70
N#Cc1c2n(c(=S)n(-c3ccc(OC(F)F)cc3)c1=O)CCCCC2	26	6	i	2	301	.	.
COc1cc(/C=C/C(=O)OCC(=O)NCCc2ccc(F)cc2)ccc1OC(F)F	18	.	i	-2	482	.	.
COC(=O)C(C#N)c1nc2ccccc2nc1N1CCN(Cc2ccc3c(c2)OCO3)CC1 (configuration not stated)	.	0	.	.	72	.	.
CNc1nc(NCc2ccccc2)c2sccc2n1	2	.	i	2	.	.	.
CCc1nnc(NS(=O)(=O)c2ccc(NC(=O)c3ccc(C#N)cc3)cc2)s1	-39	3	i	0	228	.	.
Cc1cccn2c(Nc3ccccc3)c(-c3ccccn3)nc12	82*	-2	i	-1	116	3	9
CC(=O)NC(=C(Cl)Cl)S(=O)(=O)c1ccccc1	51	-5	i	2	326	6	-7
CCOc1ccc2nc(NC(=O)C3CCN(c4cnccn4)CC3)sc2c1	53	0	i	1	211	54	11
Cc1cccc(C)c1OCc1cc(C(=O)N2CCC(c3ccncc3)CC2)no1	86*	0	i	0	345	88*	53
COc1ccc(OC)c(C2(O)CSC(=Nc3cccnc3)N2Cc2ccco2)c1 (configuration not stated)	13	-3	i	-2	479	.	.
Cc1ccc(C)c(S(=O)(=O)Nc2cc3c4c(c2)CCC(=O)N4CCC3)c1	57	0	i	5	731	28	-21
Cc1cc(=O)[nH]c(SCc2cccc3ccccc23)n1	71*	-2	i	1	963	80*	57
CC(=O)Nc1ccc(C(=O)N2CCCCC2c2cc(C(=O)Nc3cccc(C#N)c3)no2)cc1 (configuration not stated)	-1	.	i	-1	.	.	.
Cc1ccc(S(=O)(=O)Nc2ccc3cc([N+](=O)[O-])ccc3c2[N+](=O)[O-])cc1	101*	.	i	1	.	100*	91*
COc1cccc(C(=O)Nc2ccccc2F)c1	-35	-3	i	2	266	.	.
COc1ccc(CNS(=O)(=O)c2ccc3c(c2)CC(C)N3C(=O)C2CC2)cc1 (configuration not stated)	95*	1	i	1	180	89*	75*
COc1cccc(/C=C2/SC(=S)N(CCCC(=O)Nc3ccc(O)cc3)C2=O)c1	54	1	i	-14	319	15	70
CC(=O)OC[C@]12CC[C@H]3[C@@](C)(CC[C@H]4C(C)(C)CCC[C@]34C)[C@@H]1CC(C1=CC(=O)OC1O)O2 (some centres not stated)	102*	.	i	-15	.	100*	100*
Cc1cc(NC(=O)Nc2ccc(F)c(Cl)c2)no1	-14	-3	i	1	i	.	.
Cc1cc(Nc2cccc(Cl)c2)nc(NCc2ccccc2)n1	93*	2	i	0	125	96*	76*
CC(COc1ccccc1Cc1ccccc1)N1CCCCC1 (configuration not stated)	.	0	.	.	636	.	.
SMILES	NR2E3 ag-1	NR2E3 ag-2	Myeloid diff 2	FXN GAA850 act	T cell modulator	NR2E3 ag conf	GAL4-VP16 luc
CCc1noc(C)c1C(=O)N1CCSC1=Nc1cccc(Cl)c1C	-11	-2	i	4	221	.	.
COCCCN1C(=O)C(CC(=O)NCCN2CCOCC2)CC(C(=O)N(C)C)=C1C (configuration not stated)	12	.	i	.	.	.	.
COc1ccc(CCC(=O)Nc2ccc(S(=O)(=O)Nc3ncccn3)cc2)cc1	-9	4	i	0	379	.	.
Oc1ccccc1N=Nc1nc(-c2ccccc2)c(-c2ccccc2)[nH]1	81*	4	?	-15	273	68	43
NC(=S)NN=C1c2ccccc2-c2ccccc21	72*	4	i	0	224	-4	-11
Cc1cc(C)n(-c2nc3ccccc3nc2Nc2ccc3c(c2)OCO3)n1	-3	3	i	3	326	.	.
CC(C)c1ccc(C(C)NC(=S)NC2CCCCC2)cc1 (configuration not stated)	50	.	?	-2	621	11	16
CN(C(=O)OC(C)(C)C)c1ccc(-c2nc3ccccc3s2)cc1	89*	2	i	-14	.	86*	77*
O=C(Nc1ccc([N+](=O)[O-])cc1Cl)c1cc(Cl)ccc1O	-110	2	.	-1	348	.	.
Cc1ccc2oc(/N=C(\N)NC(=O)C(C)(C)C)nc2c1	91*	3	i	-13	498	92*	66
O=c1c2ccccc2n(Cc2ccc(Cl)cc2)c(=O)n1Cc1ccco1	-37	1	i	3	172	.	.
Cc1ccc(S(=O)(=O)Nc2ccc3c(c2)OCCO3)cc1	-5	3	i	0	263	.	.
CC1=[N+](C)c2c(ccc3cccnc23)C1(C)C	92*	.	?	-5	.	99*	85*
CCN(CC)CC(C)(C)C(=O)/C=C/c1ccc(/C=C/C(=O)C(C)(C)CN(CC)CC)cc1	103*	.	?	-16	.	96*	56
O=C(CSc1nnnn1-c1ccc2c(c1)OCCO2)Nc1nc2c(s1)CCCC2	96*	3	i	-2	326	98*	5
Cc1nc(Cc2nnc(SCC(=O)N3c4ccccc4NC(=O)C3(C)C)o2)cs1	-15	.	i	0	.	.	.
CCOC(=O)C1=C(COC(=O)Cc2ccc(Cl)cc2)NC(=O)NC1C (configuration not stated)	-9	3	i	1	325	.	.
CCN(c1ccccc1)S(=O)(=O)c1ccc(C(=O)Nc2cccc(NC(C)=O)c2)cc1	12	.	i	-2	353	.	.
C[C@H](CO)N1C[C@H](C)[C@@H](CN(C)C(=O)Nc2ccc3c(c2)OCCO3)OCc2cnnn2CCCC1=O	63	.	i	-6	.	8	-22
CC(=O)N1CCC(C(=O)N2c3ccccc3N=C(c3ccc4c(c3)OCO4)C2C(=O)Nc2c(C)cccc2C)CC1 (configuration not stated)	.	.	i	.	.	.	.
